Converted amounts (≈) assume the structure as drawn. Read-outs that look alike come from different tables or passages of the source.
Experiments:
[1] = In vitro release investigation; type: physicochemical
Summary of the method: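 Test formulation (1 mL, 200 ug/mL) was placed in a dialysis bag (8000–14,000 Da) in 200 mL PBS with 0.2% Tween-80, at 37 °C and 120 r/min. 3 mL of medium was withdrawn and replaced at 0.25–168 h. Samples were centrifuged at 8000 r/min for 10 min, and supernatant was analysed by HPLC for cumulative release. Data were fitted to zero-order, first-order and Higuchi models, with r² calculated; n=3.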

[2] = Pharmacokinetics in SD rats; type: in vivo; settings: 10 mg/kg
Summary of the method: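 SD rats (n=5/group) were injected with 10 mg/kg. Blood (0.3 mL) was collected at 0.08–120 h into heparin tubes and centrifuged. Plasma (100 μL) was extracted with methanol:ethyl acetate 10:90 and analysed by HPLC: C18 column, acetonitrile–phosphate water pH 4.0 65:35, 0.8 mL/min, 30 °C, 227 nm. Results are mean ± SEM.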

[3] = tested on: breast cancer cell line MCF-7; test: In vitro cytotoxicity assay; type: cell-based; settings: Homo sapiens
Summary of the method: (§1)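 Cells grown in high-glucose DMEM with 10% FBS and 1% penicillin/streptomycin at 37°C, 5% CO2. Log-phase cells trypsinized, seeded at 5×10³/well, grown 24 h. Test formulations and blank nanoparticles added at 5, 10, 20, 40, 80 ug/mL for 24, 48, 72 or 96 h. MTT (5 mg/mL stock) added for 3–4 h, formazan dissolved in DMSO, A490 read. Inhibition rate calculated from blank-, control- and test-well OD. Dose–effect curves plotted; n=3.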

[4] = tested on: normal hepatocyte cell line L02; test: In vitro cytotoxicity assay; type: cell-based
Summary of the method: as §1

MCF-7 tumor = test: In vivo antitumor assessment in MCF-7 tumor-bearing nude mice; design: species or system BALB/c nude mice
Summary of the method: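 Female BALB/c nude mice, 4 weeks old, were inoculated in the left armpit with 0.1 mL MCF-7 suspension (3 × 10⁷ cells/mL). Dosing started at ~100 mm³ (n=10/group; saline control): 10 mg/kg intraperitoneally every 3 days for 20 days. Body weight and tumor volume (V = π/6·AB²) were measured every 3 days, and deaths tallied every 5 days. Tumors were weighed on day 20; IR = 1 − drug/control tumor weight. Procedures were blinded.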

In vivo acute toxicity = test: In vivo acute toxicity; design: species or system BALB/c mice; settings: single i.p. 40 mg/kg
Summary of the method: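 Female BALB/c mice, 7 weeks, 20 ± 3 g, n=10/group, received a single intraperitoneal 40 mg/kg dose; saline control at equal volume. Status and deaths were recorded daily, and survival was followed over 10 days. Heart, liver and kidney from three randomly selected mice per group were H&E-stained for pathology.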

[5] = In vivo cumulative toxicity; design: species or system BALB/c mice

With `CC(=O)O[C@H]1C(=O)[C@@]2(C)[C@H]([C@H](OC(=O)c3ccccc3)[C@]3(O)C[C@H](OC(=O)[C@H](O)[C@@H](NC(=O)c4ccccc4)c4ccccc4)C(C)=C1C3(C)C)[C@]1(OC(C)=O)CO[C@@H]1C[C@@H]2O` [PTX, Paclitaxel] as the compound, how does the “release model that the in vitro release behavior accords with” value [1] read?
Its value is “first-order model”.

What about the “cumulative release rate at 24 h” value ([1]; PBS with 0.2% Tween-80, 37 °C, 24 h) of the same compound?
The value was “over 60%”.

What about the “First-Order Equation k1” value ([1]; rate constant of release) of the same compound?
The value was 0.0711.

What about the “Higuchi's Equation kh” value ([1]; rate constant of release) of the same compound?
The value was 7.2999.

And the “Zero Order Equation k0” value ([1]; rate constant of release)?
The value was 0.5097.

And the “time up to which plasma PTX concentration stayed detectable” value ([2]; SD rats, intravenous injection, sampling to 120 h)?
Its value is 12 h.

And the AUC(0-t) ([2]; SD, rat, plasma, iv)?
The AUC(0-t) was 2380 ± 276 ng·h/mL.

And the MRT last ([2]; SD, rat, plasma, iv)?
The MRT last was 4.94 ± 0.653 h.

What about the Tmax ([2]; SD, rat, plasma, iv) of the same compound?
The Tmax was 0.25 ± 0.02 h.

And the Vd ([2]; SD, rat, plasma, iv)?
The Vd was 54.5 ± 8.53 L/kg.

What about the clearance ([2]; SD, rat, plasma, iv) of the same compound?
Its clearance is 57.2 mL/min/kg.

What about the half-life ([2]; SD, rat, plasma, iv) of the same compound?
The half-life was 11 ± 0.773 h.

What about the IC50 ([3]; MCF7, 24 h, read-out: IC50 24 h) of the same compound?
The IC50 was over 80 µg/mL.

And the IC50 ([3]; MCF7, 48 h, read-out: IC50 48 h)?
Its IC50 is 64.3 ± 5.73 µg/mL (≈ 75.3 µM).

And the IC50 ([3]; MCF7, 72 h, read-out: IC50 72h)?
The IC50 was 26.2 ± 2.68 µg/mL (≈ 30.7 µM).

What about the IC50 ([3]; MCF7, 96 h, read-out: IC50 96h) of the same compound?
The IC50 was 12.7 ± 0.97 µg/mL (≈ 14.8 µM).

And the IC50 ([4]; 24 h, read-out: IC50 24 h)?
The IC50 was over 80 µg/mL.

What about the IC50 ([4]; 48 h, read-out: IC50 48 h) of the same compound?
Its IC50 is over 80 µg/mL.

What about the IC50 ([4]; 72 h, read-out: IC50 72h) of the same compound?
Its IC50 is 36.9 ± 3.18 µg/mL (≈ 43.2 µM).

What about the IC50 ([4]; 96 h, read-out: IC50 96h) of the same compound?
The IC50 was 17.3 ± 0.83 µg/mL (≈ 20.3 µM).

And the inhibition at 10 µg/mL ([4]; 96 h, read-out: inhibitory rate on cell growth higher than PTX-SLN@CUD)?
Its inhibition at 10 µg/mL is 40.1%.

What about the “deaths / survival of tumor-bearing nude mice during the test” value (MCF-7 tumor; 10 mg/kg i.p. every three days, 20 days) of the same compound?
The value was “death of three nude mice”.

What about the “tumor volume at 20 days / end of trial” value (MCF-7 tumor; 10 mg/kg i.p. every three days, day 20) of the same compound?
The value was 1000 mm^3.

And the tumor inhibition rate (MCF-7 tumor; 10 mg/kg i.p. every three days, day 20, by tumor weight)?
The tumor inhibition rate was 32.93%.

What about the “change of average body weight of nude mice” value (MCF-7 tumor; 10 mg/kg, 20 days versus beginning) of the same compound?
Its value is “significant decrease”.

And the “cancer cell necrosis (H&E staining of tumors)” value (MCF-7 tumor; 10 mg/kg, after 20 days)?
The value was 25%.

What about the “pathology of heart, liver and kidney tissues (H&E), acute toxicity” value (In vivo acute toxicity) of the same compound?
Its value is “severe necrosis”.

And the “mouse deaths in acute toxicity trial” value (In vivo acute toxicity; n=10)?
The value was 10 mice all died within 5 h.

And the “pathology of heart, liver and kidney tissues (H&E), cumulative toxicity” value ([5]; 10 mg/kg i.p. every three days for 60 days)?
Its value is “Some damage to cells and muscle fibers”.

And the “mouse deaths within 60 days / throughout the experiment, cumulative toxicity” value ([5]; 10 mg/kg i.p. every three days for 60 days, n=10)?
Its value is “all mice in this group died”.

And the “mouse deaths within seven days, cumulative toxicity” value ([5]; 10 mg/kg i.p. every three days, n=10)?
Its value is “three mice died”.

— PMC9673813 (International Journal of Nanomedicine, 2022)
